≈ marks a conversion by molar mass, not a printed value.
How the values were obtained:
Assay type in all cases: functional
Enterobacter cloacae = test: In vitro antibacterial activity against clinical isolates of Enterobacter cloacae 041 (gram negative) by agar dilution assay.
How it was run: (§1)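 Agar dilution on Isosensitest agar; compound incorporated by twofold serial dilution. Overnight broth cultures delivered by multipoint inoculator at 10⁵ CFU per point. Plates read after 18 h at 37 °C. MIC taken as the lowest concentration giving complete growth inhibition.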

Pseudomonas aeruginosa = test: In vitro antibacterial activity against clinical isolates of Pseudomonas aeruginosa 2437 (gram negative) by agar dilution assay.; how it was run: as §1
Morganella morganii = test: In vitro antibacterial activity against clinical isolates of Proteus morganii 27 (gram negative) by agar dilution assay.; how it was run: as §1
Escherichia coli = test: In vitro antibacterial activity against clinical isolates of Escherichia coli 15 (gram negative) by agar dilution assay.; how it was run: as §1
Staphylococcus aureus = test: In vitro antibacterial activity against clinical isolates of Staphylococcus aureus 18773 (gram-positive) by agar dilution assay.; how it was run: as §1
Klebsiella pneumoniae = test: In vitro antibacterial activity against clinical isolates of Klebsiella pneumoniae-4 (gram negative) by agar dilution assay.; how it was run: as §1

Row | Compound | MIC (Enterobacter cloacae) | MIC (Pseudomonas aeruginosa) | MIC (Morganella morganii) | MIC (Escherichia coli) | MIC (Staphylococcus aureus) | MIC (Klebsiella pneumoniae)
1 | CC1CN(c2c(F)cc3c(=O)c(C(=O)O)cn4c3c2SCC4)CC(C)N1 (centres undefined) | 3.12 µg/mL (≈ 8.27 µM) | 100 µg/mL (≈ 265 µM) | 25 µg/mL (≈ 66.2 µM) | 6.25 µg/mL (≈ 16.6 µM) | 3.12 µg/mL (≈ 8.27 µM) | 6.25 µg/mL (≈ 16.6 µM)
2 | O=C(O)c1cn2c3c(c(Cl)c(F)cc3c1=O)S(=O)(=O)CC2 | – | – | – | > 50 µg/mL | – | –
3 | O=C(O)c1cn2c3c(c(N4CCN(C(=O)C(F)(F)F)CC4)c(F)cc3c1=O)SCC2 | < 0.39 µg/mL | 12.5 µg/mL (≈ 28.1 µM) | 1.56 µg/mL (≈ 3.5 µM) | < 0.39 µg/mL | 1.56 µg/mL (≈ 3.5 µM) | < 0.39 µg/mL
4 | O=C(O)c1cn2c3c(cc(Cl)cc3c1=O)SCC2 | 12.5 µg/mL (≈ 44.4 µM) | > 100 µg/mL | 6.25 µg/mL (≈ 22.2 µM) | 3.12 µg/mL (≈ 11.1 µM) | 25 µg/mL (≈ 88.7 µM) | 6.25 µg/mL (≈ 22.2 µM)
5 | O=C(O)c1cn2c3c(cc(N4CCN(C(=O)C(F)(F)F)CC4)cc3c1=O)SCC2 | – | 100 µg/mL (≈ 234 µM) | > 50 µg/mL | > 50 µg/mL | 50 µg/mL (≈ 117 µM) | –
6 | CN1CCN(c2cc3c4c(c2)c(=O)c(C(=O)O)cn4CCS3)CC1 | – | > 100 µg/mL | 100 µg/mL (≈ 289 µM) | 100 µg/mL (≈ 289 µM) | 100 µg/mL (≈ 289 µM) | –
7 | O=C(O)c1cn2c3c(c(N4CCCC4)c(F)cc3c1=O)SCC2 | 1.56 µg/mL (≈ 4.67 µM) | 3.12 µg/mL (≈ 9.33 µM) | 3.12 µg/mL (≈ 9.33 µM) | 1.56 µg/mL (≈ 4.67 µM) | < 0.39 µg/mL | 1.56 µg/mL (≈ 4.67 µM)
8 | O=C(O)c1cn2c3c(cccc3c1=O)SCC2 | 25 µg/mL (≈ 101 µM) | 50 µg/mL (≈ 202 µM) | 12.5 µg/mL (≈ 50.6 µM) | 6.25 µg/mL (≈ 25.3 µM) | 25 µg/mL (≈ 101 µM) | 25 µg/mL (≈ 101 µM)
9 | O=C(O)c1cn2c3c(c(Cl)c(N4CCCC4)cc3c1=O)SCC2 | > 50 µg/mL | > 50 µg/mL | > 50 µg/mL | > 50 µg/mL | > 50 µg/mL | > 50 µg/mL
10 | O=C(O)c1cn2c3c(cc(N4CCOCC4)cc3c1=O)SCC2 | > 50 µg/mL | 6.25 µg/mL (≈ 18.8 µM) | > 50 µg/mL | > 50 µg/mL | > 50 µg/mL | > 50 µg/mL
11 | O=C(O)c1cn2c3c(cc(F)c(N4CCCC4)c3c1=O)SCC2 | – | – | – | > 100 µg/mL | > 100 µg/mL | > 100 µg/mL
12 | O=C(O)c1cn2c3c(cc(N4CCN(Cc5ccccc5)CC4)cc3c1=O)SCC2 | – | > 50 µg/mL | > 50 µg/mL | 50 µg/mL (≈ 119 µM) | 50 µg/mL (≈ 119 µM) | –
13 | O=C(O)c1cn2c3c(cc(N4CCN(CCO)CC4)cc3c1=O)SCC2 | – | > 100 µg/mL | > 50 µg/mL | 100 µg/mL (≈ 266 µM) | 100 µg/mL (≈ 266 µM) | –
14 | O=C(O)c1cn2c3c(cc(F)cc3c1=O)S(=O)(=O)CC2 | – | > 50 µg/mL | – | 100 µg/mL (≈ 336 µM) | > 50 µg/mL | –
15 | O=C(O)c1cn2c3c(c(N4CCCC4)c(F)cc3c1=O)S(=O)(=O)CC2 | 25 µg/mL (≈ 68.2 µM) | > 50 µg/mL | > 50 µg/mL | 3.12 µg/mL (≈ 8.52 µM) | 3.12 µg/mL (≈ 8.52 µM) | 25 µg/mL (≈ 68.2 µM)
16 | O=C(O)c1cn2c3c(cc(F)c(Cl)c3c1=O)SCC2 | > 50 µg/mL | > 50 µg/mL | > 50 µg/mL | > 50 µg/mL | > 50 µg/mL | > 50 µg/mL
17 | O=C(O)c1cn2c3c(c(Cl)c(F)cc3c1=O)SCC2 | 0.39 µg/mL (≈ 1.3 µM) | > 25 µg/mL | 6.25 µg/mL (≈ 20.9 µM) | 0.39 µg/mL (≈ 1.3 µM) | 0.39 µg/mL (≈ 1.3 µM) | 0.78 µg/mL (≈ 2.6 µM)
18 | O=C(O)c1cn2c3c(c(N4CCN(CC(F)(F)F)CC4)c(F)cc3c1=O)SCC2 | > 50 µg/mL | > 50 µg/mL | > 50 µg/mL | > 50 µg/mL | 0.39 µg/mL (≈ 0.904 µM) | > 50 µg/mL
19 | CCOC(=O)N1CCN(c2c(F)cc3c(=O)c(C(=O)O)cn4c3c2SCC4)CC1 | 6.25 µg/mL (≈ 14.8 µM) | > 50 µg/mL | > 50 µg/mL | 6.25 µg/mL (≈ 14.8 µM) | 0.39 µg/mL (≈ 0.925 µM) | 6.25 µg/mL (≈ 14.8 µM)

Row | Compound | MIC (Enterobacter cloacae) | MIC (Pseudomonas aeruginosa) | MIC (Morganella morganii) | MIC (Escherichia coli) | MIC (Staphylococcus aureus) | MIC (Klebsiella pneumoniae)
20 | O=C(O)c1cn2c3c(cc(F)cc3c1=O)SCC2 | 6.25 µg/mL (≈ 23.6 µM) | 50 µg/mL (≈ 188 µM) | 3.12 µg/mL (≈ 11.8 µM) | 0.78 µg/mL (≈ 2.94 µM) | 6.25 µg/mL (≈ 23.6 µM) | 3.12 µg/mL (≈ 11.8 µM)
21 | O=C(O)c1cn2c3c(c(N4CCSCC4)c(F)cc3c1=O)SCC2 | 1.56 µg/mL (≈ 4.26 µM) | > 50 µg/mL | 6.25 µg/mL (≈ 17.1 µM) | 3.12 µg/mL (≈ 8.51 µM) | 0.78 µg/mL (≈ 2.13 µM) | 1.56 µg/mL (≈ 4.26 µM)
22 | O=C(O)c1cn2c3c(cc(N4CCCC4)cc3c1=O)SCC2 | – | 100 µg/mL (≈ 316 µM) | – | 50 µg/mL (≈ 158 µM) | 50 µg/mL (≈ 158 µM) | –
23 | O=C(O)c1cn2c3c(c(N4CCNCC4)c(F)cc3c1=O)SCC2 | < 0.39 µg/mL | 12.5 µg/mL (≈ 35.8 µM) | 1.56 µg/mL (≈ 4.46 µM) | 0.39 µg/mL (≈ 1.12 µM) | 0.78 µg/mL (≈ 2.23 µM) | < 0.39 µg/mL
24 | O=C(O)c1cn2c3c(cc(F)c(N4CCNCC4)c3c1=O)SCC2 | > 100 µg/mL | > 100 µg/mL | > 100 µg/mL | > 100 µg/mL | > 100 µg/mL | > 100 µg/mL
25 | O=C(O)c1cn2c3c(c(Cl)c(Cl)cc3c1=O)SCC2 | > 50 µg/mL | > 50 µg/mL | 1.56 µg/mL (≈ 4.93 µM) | > 50 µg/mL | 0.78 µg/mL (≈ 2.47 µM) | 12.5 µg/mL (≈ 39.5 µM)
26 | O=C(O)c1cn2c3c(c(Cl)c(N4CCNCC4)cc3c1=O)SCC2 | > 50 µg/mL | > 50 µg/mL | > 50 µg/mL | > 50 µg/mL | > 50 µg/mL | > 50 µg/mL
27 | O=C(O)c1cn2c3c(c(Cl)c(F)cc3c1=O)[S+]([O-])CC2 (centres undefined) | > 100 µg/mL | > 100 µg/mL | > 100 µg/mL | > 100 µg/mL | > 100 µg/mL | > 100 µg/mL
28 | O=C(O)c1cn2c3c(cc(N4CCCC4)c(Cl)c3c1=O)SCC2 | – | > 100 µg/mL | > 100 µg/mL | > 100 µg/mL | 100 µg/mL (≈ 285 µM) | > 100 µg/mL
29 | O=C(O)c1cn2c3c(c(Cl)c(N4CCOCC4)cc3c1=O)SCC2 | > 50 µg/mL | 6.25 µg/mL (≈ 17 µM) | > 50 µg/mL | 6.25 µg/mL (≈ 17 µM) | > 50 µg/mL | > 50 µg/mL
30 | O=C(O)c1cn2c3c(ccc(C(F)(F)F)c3c1=O)SCC2 | > 50 µg/mL | 100 µg/mL (≈ 317 µM) | > 50 µg/mL | > 50 µg/mL | > 50 µg/mL | > 50 µg/mL
31 | O=C(O)c1cn2c3c(c(N4CCCC4)c(F)cc3c1=O)[S+]([O-])CC2 (centres undefined) | 50 µg/mL (≈ 143 µM) | > 50 µg/mL | > 50 µg/mL | 12.5 µg/mL (≈ 35.7 µM) | 12.5 µg/mL (≈ 35.7 µM) | 25 µg/mL (≈ 71.4 µM)
32 | O=C(O)c1cn2c3c(cccc3c1=O)S(=O)(=O)CC2 | > 100 µg/mL | 100 µg/mL (≈ 358 µM) | > 100 µg/mL | 100 µg/mL (≈ 358 µM) | > 100 µg/mL | > 100 µg/mL
33 | O=C(O)c1cn2c3c(cc(N4CCNCC4)cc3c1=O)SCC2 | 50 µg/mL (≈ 151 µM) | 50 µg/mL (≈ 151 µM) | 50 µg/mL (≈ 151 µM) | > 50 µg/mL | > 50 µg/mL | 50 µg/mL (≈ 151 µM)
34 | CN1CCN(c2cc3c(=O)c(C(=O)O)cn4c3c(c2Cl)SCC4)CC1 | > 50 µg/mL | 6.25 µg/mL (≈ 16.5 µM) | > 50 µg/mL | > 50 µg/mL | > 50 µg/mL | > 50 µg/mL
35 | CCn1cc(C(=O)O)c(=O)c2cc(F)c(N3CCNCC3)cc21 [NORFLOXACIN] | 0.39 µg/mL (≈ 1.22 µM) | 1.56 µg/mL (≈ 4.89 µM) | 0.78 µg/mL (≈ 2.44 µM) | 0.19 µg/mL (≈ 0.595 µM) | 0.19 µg/mL (≈ 0.595 µM) | 0.19 µg/mL (≈ 0.595 µM)
36 | CC1COc2c(N3CCN(C)CC3)c(F)cc3c(=O)c(C(=O)O)cn1c23 (centres undefined) [OFLOXACIN] | 0.19 µg/mL (≈ 0.526 µM) | 1.56 µg/mL (≈ 4.32 µM) | 0.78 µg/mL (≈ 2.16 µM) | 0.19 µg/mL (≈ 0.526 µM) | 0.19 µg/mL (≈ 0.526 µM) | 0.39 µg/mL (≈ 1.08 µM)
37 | CCn1cc(C(=O)O)c(=O)c2cnc(N3CCNCC3)nc21 [PIPEMIDIC ACID] | 0.78 µg/mL (≈ 2.57 µM) | > 25 µg/mL | 3.12 µg/mL (≈ 10.3 µM) | 0.39 µg/mL (≈ 1.29 µM) | 3.12 µg/mL (≈ 10.3 µM) | 0.78 µg/mL (≈ 2.57 µM)

— ChEMBL document CHEMBL1123921, “Quinolonecarboxylic acids. 2. Synthesis and antibacterial evaluation of 7-oxo-2,3-dihydro-7H-pyrido[1,2,3-de][1,4]benzothiazine-6-carboxylic acids” (J Med Chem, 1987)
